# From ChEMBL document CHEMBL5038583, “Highly Potent and Selective Butyrylcholinesterase Inhibitors for Cognitive Improvement and Neuroprotection” (J Med Chem, 2021)
# Active and inactive are the calls of the source. The rule behind the calls is not given here.
# Tests used:
# [1] = test system: Mus musculus; test: Anti-alzheimer activity in amyloid beta(1 to 42)-induced ICR mouse model of cognitive impairment assessed as simplification of trajectories at 15 mg/kg, ig administered at days 2 to 14 by Morris water maze test; assay type: functional, organism-based
# Outline: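 ICR mice, n = 8 per group. Aggregated Aβ1-42 (5 mM DMSO stock incubated 24 h at 37 °C in saline at 2 mg/mL) given 10 μg per mouse icv on day 1; saline icv for sham. Compound 15 mg/kg intragastric on days 2−14; donepezil reference. Morris water maze training days 9−13, probe trial day 14; tracks recorded; mean ± SD.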
# [2] = Ratio of drug concentration in brain to plasma of ICR mouse at 10 mg/kg, po measured after 0.5 hrs; assay type: ADME, organism-based
# Outline: (§1)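 ICR mice given 10 mg/kg orally in 5% DMSO/40% PEG400/55% saline (1 mg/mL). Blood (retro-orbital) and brain collected at 30, 60, 120 and 240 min. Brain homogenized in 2 volumes PBS, extracted with ethyl acetate, dried and reconstituted in mobile phase. Plasma processed as in the rat study; LC/MS/MS. Brain/plasma ratios from exposures, AUC(B) vs AUC(P).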
# [3] = Half life in overnight fasted Sprague-Dawley rat at 10 mg/kg, iv measured upto 1440 mins by LC/MS/MS analysis; assay type: ADME, organism-based; details: in vivo
# Outline: (§2)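 Male SD rats (180−220 g), n = 8 per route, fasted overnight with water available. Single 10 mg/kg dose p.o. or i.v. in DMSO/PEG400/saline (10:80:10). Retro-orbital blood taken into heparinized tubes at 1–1440 min. Plasma precipitated with methanol containing theophylline internal standard, then LC/MS/MS against a blank-plasma standard curve. Parameters from noncompartmental extravascular analysis; mean ± SD.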
# [4] = Metabolic stability in human liver microsomes assessed as intrinsic clearance at 1 uM measured upto 45 mins in presence of NADPH by LC/MS/MS analysis; assay type: ADME, Microsome; details: read-out: CLH
# Outline: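 Human liver microsomes 0.5 mg/mL, compound 1 μM final, NADPH 2 mM, at 37 °C. Reactions stopped at 0, 5, 15, 30 and 45 min with acetonitrile containing imipramine internal standard. LC/MS/MS quantitation relative to 0 min; initial rates used for t1/2 and intrinsic clearance; ketanserin as assay control. Mean of two independent experiments.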
# [5] = AUC (0 to t) in ICR mouse plasma at 10 mg/kg, po measured upto 240 mins; assay type: ADME, organism-based; parameters: route oral, dose 10 mg/kg, time <=240; outline: as §1
# [6] = test system: BV-2; test: Anti-inflammatory activity against mouse BV-2 cells assessed as blocked of LPS-induced increased ROS production by measuring green fluorescence preincubated for 1 hr by DCFH-DA staining based fluorescence microscopy; assay type: functional, cell-based
# Outline: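 BV2 cells seeded at 1 × 10⁴ per well and grown 24 h at 37 °C. Compounds at various concentrations for 1 h, then LPS 2.5 μg/mL for 24 h. Washed in PBS, loaded with DCFH-DA 5 μM (final) for 30 min, washed three times. Intracellular ROS taken as green fluorescence intensity by inverted fluorescence microscopy, exposure fixed at 10.2 ms.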
# [7] = AUC (0 to t) in ICR mouse brain at 10 mg/kg, po measured upto 240 mins; assay type: ADME, organism-based; parameters: route oral, dose 10 mg/kg, time <=240; outline: as §1
# [8] = MRT (0 to infinity) in overnight fasted Sprague-Dawley rat at 10 mg/kg, iv measured upto 1440 mins by LC/MS/MS analysis; assay type: ADME, organism-based; details: in vivo; outline: as §2
# [9] = Ratio of drug concentration in brain to plasma of ICR mouse at 10 mg/kg, po measured after 4 hrs; assay type: ADME, organism-based; outline: as §1
# [10] = Cmax in overnight fasted Sprague-Dawley rat at 10 mg/kg, po measured upto 1440 mins by LC/MS/MS analysis; assay type: ADME, organism-based; parameters: route oral, dose 10 mg/kg, time <=1440; details: in vivo; outline: as §2
# [11] = test system: SH-SY5Y; test: Neuroprotective activity against glutamate-induced cytotoxicity in human SH-SY5Y cells at 10 uM pretreated for 2 hrs followed by glutamate stimulation and measured after 24 hrs by MTT assay; assay type: functional, cell-based; details: time 26.0 hrs
# Outline: (§3)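 SH-SY5Y cells seeded at 5000 per well and grown 24 h. Pretreated 2 h with compound (2.5 or 10 μM, diluted in DMEM from 10⁻¹ M DMSO stock), then H₂O₂ 200 μM, glutamate 20 mM or aggregated Aβ1-42 15 μM for 24 h. MTT added for 4 h, formazan dissolved in DMSO, absorbance read at 492 nm. Viability relative to untreated control; mean ± SEM, n = 3.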
# [12] = Half life in overnight fasted Sprague-Dawley rat at 10 mg/kg, po measured upto 1440 mins by LC/MS/MS analysis; assay type: ADME, organism-based; details: in vivo; outline: as §2
# [13] = test system: SH-SY5Y; test: Neuroprotective activity against H2O2-induced cytotoxicity in human SH-SY5Y cells pretreated for 2 hrs followed by H2O2 stimulation and measured after 24 hrs by MTT assay; assay type: functional, cell-based; details: dose 2.5-10 µM, time 26.0 hrs; outline: as §3
# [14] = test system: SH-SY5Y; test: Cytotoxicity against human SH-SY5Y cells assessed as survival rate at 100 uM incubated for 24 hrs by MTT assay; assay type: functional
# Outline: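 Cells seeded at 1 × 10⁴/well in DMEM with 10% FBS and left overnight, then given compound (DMSO stock diluted in DMEM) for 24 h at 37 °C. MTT added for 4 h, formazan dissolved in DMSO, absorbance read at 492 nm. Viability taken as OD treated/OD DMEM × 100%; IC50 from three independent experiments, mean SD.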
# [15] = test system: Mus musculus; test: Antialzheimer activity in scopolamine-induced ICR mouse model of cognitive impairment assessed as reduction in escape latency at 30 mg/kg, ig administered for 10 consecutive days by Morris water maze test; assay type: functional, organism-based
# Outline: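 Male ICR mice (8−10 weeks, 18−20 g), n = 8 per group. Compound at 15 or 30 mg/kg intragastric in DMSO/saline (10:90), given 30 min before scopolamine 3 mg/kg i.p., for 10 consecutive days; tacrine 15 mg/kg as reference. Morris water maze: 5 days of training, probe trial on day 6 with platform removed. Escape latency and trajectory recorded; mean ± SD.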
# [16] = Tmax in overnight fasted Sprague-Dawley rat at 10 mg/kg, po measured upto 1440 mins by LC/MS/MS analysis; assay type: ADME, organism-based; details: in vivo, 24 h; outline: as §2
# [17] = AUC (0 to infinity) in overnight fasted Sprague-Dawley rat at 10 mg/kg, po measured upto 1440 mins by LC/MS/MS analysis; assay type: ADME, organism-based; parameters: route oral, dose 10 mg/kg, time <=1440; details: in vivo; outline: as §2
# [18] = Ratio of drug concentration in brain to plasma of ICR mouse at 10 mg/kg, po measured after 1 hrs; assay type: ADME, organism-based; outline: as §1
# [19] = Acute toxicity in ICR mouse assessed as animal death at […]; details: in vivo, po, 1000 mg/kg, 336 h
# [20] = target: Cholinesterase (Equus caballus, UniProt P81908); test: Inhibition of equine serum BChE using butyrylthiocholine iodide as substrate preincubated for 5 mins followed by substrate addition and measured after 2 mins by DTNB-reagent based Ellman's method
# [21] = test system: Mus musculus; test: Anti-alzheimer activity in amyloid beta(1 to 42)-induced ICR mouse model of cognitive impairment assessed as enhanced alternation performance by measuring total number of arm entries at 15 mg/kg, ig administered at days 2 to 14 and measured on day 15 by Y-maze test; assay type: functional
# Outline: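 Oligomerized Aβ1-42 (10 μg per mouse, icv) given on day 1; saline icv for sham. Dosing 15 mg/kg ig on days 2−14 (donepezil as positive control), n = 8. Spontaneous alternation read on day 15 in a three-arm grey PVC Y maze, arms at 120°. Mean SD.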
# Chain of Cholinesterase (P81908 whole entry): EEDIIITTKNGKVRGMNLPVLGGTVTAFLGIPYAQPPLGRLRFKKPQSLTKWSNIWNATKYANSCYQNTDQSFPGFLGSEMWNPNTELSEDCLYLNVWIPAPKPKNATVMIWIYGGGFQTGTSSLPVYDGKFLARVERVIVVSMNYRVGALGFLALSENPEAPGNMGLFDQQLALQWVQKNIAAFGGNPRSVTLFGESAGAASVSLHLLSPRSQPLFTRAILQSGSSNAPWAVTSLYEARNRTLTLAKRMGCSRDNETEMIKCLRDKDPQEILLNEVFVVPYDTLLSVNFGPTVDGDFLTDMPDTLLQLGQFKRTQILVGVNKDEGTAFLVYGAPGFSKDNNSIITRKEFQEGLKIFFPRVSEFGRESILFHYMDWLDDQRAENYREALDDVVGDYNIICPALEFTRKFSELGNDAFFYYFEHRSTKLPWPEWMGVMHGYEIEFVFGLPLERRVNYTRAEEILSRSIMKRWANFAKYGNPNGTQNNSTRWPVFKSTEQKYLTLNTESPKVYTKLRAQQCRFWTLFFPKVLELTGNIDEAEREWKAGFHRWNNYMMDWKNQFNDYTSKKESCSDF
structure (smiles),measurement,setting,value
Nc1nonc1-c1nc2ccccc2n1CC(=O)Nc1cnc2ccccc2c1,Activity,[1],Active
same,Kp at 0.5 h,[2],1.54
same,half-life,[3],8.87 h
same,CLint scaled at 1 µM,[4],10.9 mL/min/kg
same,AUC(0-t) at 4 h,[5],94.7 ng·h/mL
same,Activity,[6],Active
same,AUC(0-t) at 4 h,[7],34.1 ng·h/mL
same,MRT inf,[8],14.1 h
same,Kp at 4 h,[9],1.54
same,Cmax,[10],44.7 ng/mL
same,Activity,[11],Active
same,half-life,[12],5.47 h
same,Activity,[13],Dose-Dependent Effect
same,Activity,[14],62.19%
same,Activity,[15],Active
same,Tmax,[16],9.5 h
same,AUC(0-inf),[17],662 ng·h/mL
same,Kp at 1 h,[18],5.05
same,Activity,[19],Non-Toxic
same,IC50,[20],20 nM
same,Activity,[21],Active
